# Measured values reported in ChEMBL document CHEMBL4825764, “Flavonoid Monomers as Potent, Nontoxic, and Selective Modulators of the Breast Cancer Resistance Protein (ABCG2)” (J Med Chem, 2021).
# Activity calls are given as the source filed them. The calls are words filed in the database; no cut-off is given here.
# Tested on: L929
# Assay: Cytotoxicity against mouse L929 cells assessed as reduction in cell viability
# Assay type: cell-based
# Conditions: not given
row,Compound,IC50 [µM]
1,COC(=O)c1cccc(COc2c(-c3ccc(OCCOCCOCCn4cc(CN(CCO)Cc5ccccc5)nn4)cc3)oc3ccccc3c2=O)c1,> 100
2,COC(=O)c1cccc(COc2c(-c3ccc(OCCOCCn4cc(CN(Cc5ccccc5)Cc5ccccc5)nn4)cc3)oc3ccccc3c2=O)c1,> 100
3,COC(=O)c1cccc(COc2c(-c3ccc(OCCOCCN=[N+]=[N-])cc3)oc3ccccc3c2=O)c1,67.5

# Species on record: Homo sapiens
# Assay: Selectivity index, ratio of EC50 for inhibition of MRP1 (unknown origin) expressed in 2008/MRP1 cells assessed as reversal of doxorubicin resistance to EC50 for inhibition of BCRP (unknown origin) transfected in HEK293/R2 cells assessed as reversal of topotecan resistance
# Assay type: cell-based
# Conditions: not given
# Summary of the method: (§1)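 Selectivity index is the EC50 against the other transporter's line divided by the EC50 in the BCRP line. All values come from 5-day MTS reversal assays. These use topotecan in HEK293/R2 (0–2000 nM) or MCF7-MX100 (0–100 μM), doxorubicin in 2008/MRP1, and paclitaxel in LCC6MDR, each with modulator at 0–1000 nM.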
row,Compound,Ratio EC50
1,COC(=O)c1cccc(COc2c(-c3ccc(OCCOCCOCCn4cc(CN(CCO)Cc5ccccc5)nn4)cc3)oc3ccccc3c2=O)c1,714
2,COC(=O)c1cccc(COc2c(-c3ccc(OCCOCCn4cc(CN(Cc5ccccc5)Cc5ccccc5)nn4)cc3)oc3ccccc3c2=O)c1,31
3,COC(=O)c1cccc(COc2c(-c3ccc(OCCOCCN=[N+]=[N-])cc3)oc3ccccc3c2=O)c1,12

# Species on record: Homo sapiens
# Assay: Selectivity index, ratio of EC50 for inhibition of P-gp (unknown origin) expressed in LCC6MDR cells assessed as reversal of paclitaxel resistance to EC50 for Inhibition of BCRP (unknown origin) expressed in MCF7/MX100 cells assessed as reversal of topotecan resistance
# Assay type: cell-based
# Conditions: not given
# Summary of the method: as §1
row,Compound,Ratio EC50
1,COC(=O)c1cccc(COc2c(-c3ccc(OCCOCCOCCn4cc(CN(CCO)Cc5ccccc5)nn4)cc3)oc3ccccc3c2=O)c1,193
2,COC(=O)c1cccc(COc2c(-c3ccc(OCCOCCn4cc(CN(Cc5ccccc5)Cc5ccccc5)nn4)cc3)oc3ccccc3c2=O)c1,34
3,COC(=O)c1cccc(COc2c(-c3ccc(OCCOCCN=[N+]=[N-])cc3)oc3ccccc3c2=O)c1,20

# Tested on: HEK293
# Assay: Effect on BCRP protein expression in human HEK293/R2 cells at 1 to 3 uM after 24 hrs by flow cytometric analysis
# Assay type: functional, cell-based
# Conditions: dose 1-3 µM
# Summary of the method: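 HEK293/R2 and HEK293/pcDNA3.1 cells were exposed to 0, 1 or 3 μM compound for 24 hr, with 0.1–0.3% DMSO as solvent control. Cells were trypsinized and stained with FITC anti-human BCRP for 45 min at 4 °C, with an IgG2b-FITC isotype control. Surface signal was read by flow cytometry on FL1 over 50,000 events.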
row,Compound,Activity
1,COC(=O)c1cccc(COc2c(-c3ccc(OCCOCCOCCn4cc(CN(CCO)Cc5ccccc5)nn4)cc3)oc3ccccc3c2=O)c1,inactive

# Species on record: Homo sapiens
# Assay: Selectivity index, ratio of EC50 for inhibition of P-gp (unknown origin) expressed in LCC6MDR cells assessed as reversal of mitoxantrone resistance to EC50 for inhibition of BCRP (unknown origin) expressed in HEK293/R2 cells assessed as reversal of mitoxantrone resistance
# Assay type: cell-based
# Conditions: not given
# Summary of the method: (§2)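 Selectivity index is the EC50 in 2008/MRP1 or LCC6MDR divided by the EC50 in HEK293/R2. All three lines were measured by 5-day mitoxantrone co-incubation with modulator, with MTS/PMS read-out at 490 nm.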
row,Compound,Ratio EC50
1,COC(=O)c1cccc(COc2c(-c3ccc(OCCOCCOCCn4cc(CN(CCO)Cc5ccccc5)nn4)cc3)oc3ccccc3c2=O)c1,5

# Biological target: T1, Broad substrate specificity ATP-binding cassette transporter ABCG2 (Homo sapiens, UniProt Q9UNQ0)
# T1 sequence (Q9UNQ0 whole entry): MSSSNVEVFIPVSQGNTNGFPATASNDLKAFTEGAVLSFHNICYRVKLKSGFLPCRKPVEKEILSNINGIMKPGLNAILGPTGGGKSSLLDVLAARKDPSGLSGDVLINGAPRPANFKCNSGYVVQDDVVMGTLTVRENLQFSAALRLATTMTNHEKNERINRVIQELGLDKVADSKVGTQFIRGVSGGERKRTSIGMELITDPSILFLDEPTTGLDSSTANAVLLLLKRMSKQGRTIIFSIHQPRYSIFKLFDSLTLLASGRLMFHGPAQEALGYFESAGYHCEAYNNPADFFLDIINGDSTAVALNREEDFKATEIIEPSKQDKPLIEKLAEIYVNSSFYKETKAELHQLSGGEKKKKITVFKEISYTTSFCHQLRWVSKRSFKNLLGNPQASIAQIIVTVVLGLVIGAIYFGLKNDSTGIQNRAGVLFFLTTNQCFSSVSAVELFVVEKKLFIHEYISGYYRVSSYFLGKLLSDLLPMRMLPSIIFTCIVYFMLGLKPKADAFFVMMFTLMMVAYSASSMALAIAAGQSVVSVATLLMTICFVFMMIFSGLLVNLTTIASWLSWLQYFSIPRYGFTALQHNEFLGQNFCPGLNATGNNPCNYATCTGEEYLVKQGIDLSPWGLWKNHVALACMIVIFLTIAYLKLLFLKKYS
# Assay: Inhibition of BCRP (unknown origin) expressed in human HEK293/R2 cells assessed as increase in intracellular mitoxantrone accumulation by measuring fold change at 2 uM after 2 hrs in presence of mitoxantrone by flow cytometry analysis relative to control
# Assay type: cell-based
# Conditions: hek293/r2, 2 h
# Summary of the method: (§3)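 5 × 10^5 HEK293/pcDNA3.1 or HEK293/R2 cells in 1 mL were incubated 2 hr at 37 °C with 50 μM topotecan or 5 μM mitoxantrone plus 1 or 2 μM modulator, with DMSO as the vehicle control. Cells were washed in cold PBS and resuspended in FACS buffer. Flow cytometry read FL1 (topotecan) or FL4 (mitoxantrone) over 50,000 events, normalized to wild-type cells.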
row,Compound,fold change (FC)
1,COC(=O)c1cccc(COc2c(-c3ccc(OCCOCCOCCn4cc(CN(CCO)Cc5ccccc5)nn4)cc3)oc3ccccc3c2=O)c1,5.8

# Species on record: Homo sapiens
# Assay: Selectivity index, ratio of EC50 for inhibition of MRP1 (unknown origin) expressed in 2008/MRP1 cells assessed as reversal of mitoxantrone resistance to EC50 for inhibition of BCRP (unknown origin) expressed in HEK293/R2 cells assessed as reversal of mitoxantrone resistance
# Assay type: cell-based
# Conditions: not given
# Summary of the method: as §2
row,Compound,Ratio EC50
1,COC(=O)c1cccc(COc2c(-c3ccc(OCCOCCOCCn4cc(CN(CCO)Cc5ccccc5)nn4)cc3)oc3ccccc3c2=O)c1,4

# Biological target: T1, Broad substrate specificity ATP-binding cassette transporter ABCG2
# Assay: Inhibition of BCRP (unknown origin) expressed in human HEK293/R2 cells assessed as increase in intracellular mitoxantrone accumulation by measuring fold change at 1 uM after 2 hrs in presence of mitoxantrone by flow cytometry analysis relative to control
# Assay type: cell-based
# Conditions: hek293/r2, 2 h
# Summary of the method: as §3
row,Compound,fold change (FC)
1,COC(=O)c1cccc(COc2c(-c3ccc(OCCOCCOCCn4cc(CN(CCO)Cc5ccccc5)nn4)cc3)oc3ccccc3c2=O)c1,6.5

# Biological target: T1, Broad substrate specificity ATP-binding cassette transporter ABCG2
# Assay: Inhibition of BCRP (unknown origin) expressed in wild type HEK293/pcDNA3.1 cells assessed as increase in intracellular topotecan accumulation at 1 to 2 uM after 2 hrs in presence of topotecan by flow cytometry analysis relative to control
# Assay type: cell-based
# Conditions: hek293, 2 h, dose 1-2 µM
# Summary of the method: as §3
row,Compound,inhibition (INH)
1,COC(=O)c1cccc(COc2c(-c3ccc(OCCOCCOCCn4cc(CN(CCO)Cc5ccccc5)nn4)cc3)oc3ccccc3c2=O)c1,Not Active

# Biological target: T1, Broad substrate specificity ATP-binding cassette transporter ABCG2
# Assay: Inhibition of BCRP (unknown origin) expressed in human HEK293/R2 cells assessed as increase in intracellular topotecan accumulation by measuring fold change at 1 uM after 2 hrs in presence of topotecan by flow cytometry analysis relative to control
# Assay type: cell-based
# Conditions: hek293/r2, 2 h
# Summary of the method: as §3
row,Compound,fold change (FC)
1,COC(=O)c1cccc(COc2c(-c3ccc(OCCOCCOCCn4cc(CN(CCO)Cc5ccccc5)nn4)cc3)oc3ccccc3c2=O)c1,7.1

# Biological target: T1, Broad substrate specificity ATP-binding cassette transporter ABCG2
# Assay: Inhibition of BCRP (unknown origin) expressed in wild type HEK293/pcDNA3.1 cells assessed as increase in intracellular mitoxantrone accumulation at 1 to 2 uM after 2 hrs in presence of mitoxantrone by flow cytometry analysis relative to control
# Assay type: cell-based
# Conditions: hek293, 2 h, dose 1-2 µM
# Summary of the method: as §3
row,Compound,inhibition (INH)
1,COC(=O)c1cccc(COc2c(-c3ccc(OCCOCCOCCn4cc(CN(CCO)Cc5ccccc5)nn4)cc3)oc3ccccc3c2=O)c1,Not Active

# Species on record: Homo sapiens
# Assay: Selectivity index, ratio of EC50 for inhibition of P-gp (unknown origin) expressed in LCC6MDR cells assessed as reversal of paclitaxel resistance to EC50 for inhibition of BCRP (unknown origin) transfected in HEK293/R2 cells assessed as reversal of topotecan resistance
# Assay type: cell-based
# Conditions: not given
# Summary of the method: as §1
row,Compound,Ratio EC50
1,COC(=O)c1cccc(COc2c(-c3ccc(OCCOCCOCCn4cc(CN(CCO)Cc5ccccc5)nn4)cc3)oc3ccccc3c2=O)c1,220
2,COC(=O)c1cccc(COc2c(-c3ccc(OCCOCCn4cc(CN(Cc5ccccc5)Cc5ccccc5)nn4)cc3)oc3ccccc3c2=O)c1,31
3,COC(=O)c1cccc(COc2c(-c3ccc(OCCOCCN=[N+]=[N-])cc3)oc3ccccc3c2=O)c1,12

# Biological target: T1, Broad substrate specificity ATP-binding cassette transporter ABCG2
# Assay: Inhibition of BCRP (unknown origin) expressed in human HEK293/R2 cells assessed as increase in intracellular topotecan accumulation by measuring fold change at 2 uM after 2 hrs in presence of topotecan by flow cytometry analysis relative to control
# Assay type: cell-based
# Conditions: hek293/r2, 2 h
# Summary of the method: as §3
row,Compound,fold change (FC)
1,COC(=O)c1cccc(COc2c(-c3ccc(OCCOCCOCCn4cc(CN(CCO)Cc5ccccc5)nn4)cc3)oc3ccccc3c2=O)c1,7

# Tested on: 2008
# Assay: Selectivity index, ratio of EC50 for inhibition of MRP1 (unknown origin) expressed in 2008/MRP1 cells assessed as reversal of doxorubicin resistance to Inhibition of BCRP (unknown origin) expressed in MCF7/MX100 cells assessed as reversal of topotecan resistance
# Assay type: cell-based
# Conditions: Homo sapiens
# Summary of the method: as §1
row,Compound,Ratio EC50
1,COC(=O)c1cccc(COc2c(-c3ccc(OCCOCCOCCn4cc(CN(CCO)Cc5ccccc5)nn4)cc3)oc3ccccc3c2=O)c1,625
2,COC(=O)c1cccc(COc2c(-c3ccc(OCCOCCn4cc(CN(Cc5ccccc5)Cc5ccccc5)nn4)cc3)oc3ccccc3c2=O)c1,34
3,COC(=O)c1cccc(COc2c(-c3ccc(OCCOCCN=[N+]=[N-])cc3)oc3ccccc3c2=O)c1,20
